Consider 17 molecules from ChEMBL document CHEMBL1124784, “Synthesis and bioactivity of a new class of rigid glutamate analogues. Modulators of the N-methyl-D-aspartate receptor” (1990).

The structures appear in SMILES notation. Where “and” joins values, the source holds several entries; their conditions need not be identical. Equal values may be shown once.

For assay [1], the system named is Cerebellar granule neurone. The assay is described as follows: Influx of calcium in Cerebellar Granule Cells of rat after 10 min of incubation with compound and 10 uM aspartate. The class given is functional. Put shortly: (§1)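 Cerebellar granule cells preincubated 15 min with 50 μM azetidine, then 10 min without (basal) or with 10 μM glutamate or 10 μM aspartate; 45Ca2+ influx measured. Percent stimulation relative to agonist alone (100%) after subtracting respective basal values; means ± SEM of four experiments.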

Assay [2] relates to Cerebellar granule neurone. Kind of assay: Influx of calcium in Cerebellar Granule Cells of rat after 10 min of incubation with compound. The class given is functional. Put shortly:
as §1

Assay [3] has as its system Cerebellar granule neurone. The assay is described as follows: Stimulation caused by aspartate in Cerebellar Granule Cells over basal stimulation. The class given is functional, Rattus norvegicus. The procedure, abridged:
as §1

Assay [4] deals with Cerebellar granule neurone. The assay is described as follows: Stimulation caused by Glutamate in Cerebellar Granule Cells over basal stimulation. The class given is functional, Rattus norvegicus. The procedure, abridged:
as §1

For assay [5], the system named is Cerebellar granule neurone. Kind of assay: Influx of calcium in Cerebellar Granule Cells of rat after 10 min of incubation with compound and 10 uM glutamate. The class given is functional. The procedure, abridged:
as §1

For assay [6], the system named is Cerebellar granule neurone. The assay is described as follows: Stimulation caused by Aspartate in Cerebellar Granule Cells at 50 uM concentration. The class given is functional, Rattus norvegicus. The procedure, abridged:
(§2)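 Rat cerebellar granule cells (8-day-old rats), cultured 8–9 days; HEPES saline pH 7.35 with 1.3 mM CaCl2, 45CaCl2 tracer 10 min, then azetidine 50 μM 15 min at 37 °C, then agonist 10 min. Kainate/quisqualate media held 1 mM MgCl2 and 10 μM CPP. Choline/EGTA wash stop; 45Ca uptake per mg protein.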

The subject of assay [7] is Cerebellar granule neurone. The assay is described as follows: Stimulation caused by Aspartate in Cerebellar Granule Cells at 50 uM concentration in presence of 100 uM quisqualate. Type of assay: functional, Rattus norvegicus. The procedure, abridged: as §2
The subject of assay [8] is Cerebellar granule neurone. Kind of assay: Stimulation caused by Aspartate in Cerebellar Granule Cells at 50 uM concentration in presence of 50 uM NMDA. Type of assay: functional, Rattus norvegicus. Put shortly: as §2
The test system of assay [9] is Cerebellar granule neurone. Kind of assay: Stimulation caused by Aspartate in Cerebellar Granule Cells at 50 uM concentration in presence of 100 uM kainate. Type of assay: functional, Rattus norvegicus. Put shortly: as §2
In assay [10] the test system is Cerebellar granule neurone. Kind of assay: Ability to induce calcium uptake in cerebellar granule cells was determined at 50 uM concentration in presence of 1 uM glutamate (control= 39+/-3.8). The class given is functional, Rattus norvegicus. The procedure, abridged: as §2
Assay [11] concerns Cerebellar granule neurone. Kind of assay: Ability to induce calcium uptake in cerebellar granule cells was determined at 50 uM concentration in presence of 10 uM CPP (control= 5.4+/-0.3). Type of assay: functional, Rattus norvegicus. Put shortly: as §2
Assay [12] has as its system Cerebellar granule neurone. Kind of assay: Ability to induce calcium uptake in cerebellar granule cells was determined at 50 uM concentration (control= 16+/-1.5). The class given is functional, Rattus norvegicus. Put shortly: as §2
The subject of assay [13] is Cerebellar granule neurone. The assay is described as follows: Stimulation caused by Aspartate in Cerebellar Granule Cells at 50 uM concentration in presence of 1 uM glutamate. Type of assay: functional, Rattus norvegicus. The procedure, abridged: as §2
For assay [14], the species on record is Rattus norvegicus. Kind of assay: Effect on fractional [3H]GABA release from rat forebrain neurons in culture. Type of assay: functional. Put shortly: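 Embryonic rat forebrain neurons cultured 8–9 days, loaded with 1 μCi/mL [3H]GABA 60–90 min at 37 °C, washed eight times at 5 min intervals in Mg2+-free HEPES saline, then agonist added; CGS 19755 (100 μM) where used added 5 min before. Evoked efflux minus basal, as fraction of remaining cell tritium (SDS-solubilized); 4–6 wells.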

Assay [15] is filed under the species Rattus norvegicus. The assay is described as follows: Effect on fractional [3H]GABA release from rat forebrain neurons in culture in the presence of 100 uM CGS 19755.
In assay [16] the test system is Cerebellar granule neurone. The assay is described as follows: Ability to induce calcium uptake in cerebellar granule cells was determined at 50 uM concentration in presence of 100 uM kainate (control = 56+/-3.7). Type of assay: functional, Rattus norvegicus. The procedure, abridged:
as §2

In assay [17] the test system is Cerebellar granule neurone. The assay is described as follows: Stimulation caused by Aspartate in Cerebellar Granule Cells at 50 uM concentration in presence of 10 uM CPP. The class given is functional, Rattus norvegicus. The procedure, abridged:
as §2

In assay [18] the test system is Cerebellar granule neurone. The assay is described as follows: Ability to induce calcium uptake in cerebellar granule cells was determined at 50 uM concentration in presence of 50 uM NMDA (control = 91+/-6.5). The class given is functional, Rattus norvegicus. Put shortly: as §2
Assay [19] deals with Cerebellar granule neurone. Kind of assay: Ability to induce calcium uptake in cerebellar granule cells was determined at 50 uM concentration in presence of 100 uM quisqualate (control=15+/-1.2). Type of assay: functional, Rattus norvegicus. The procedure, abridged: as §2
For assay [20], the system named is Cerebellar granule neurone. Kind of assay: Ability to induce calcium uptake in cerebellar granule cells was determined at 50 uM concentration in presence of 10 uM aspartate (control = 43+/-2.9).
Assay [21] relates to Cerebellar granule neurone. Kind of assay: Stimulation caused by Aspartate in Cerebellar Granule Cells at 50 uM concentration in presence of 10 uM aspartate.

Regarding `O=C(O)[C@@H]1CCN1`, the Influx in [1] was determined as 44.5 nM/mg; in assay [2], 16 nM/mg. Also, the Stimulation in assay [3] came to 105%.
As to `O=C(O)[C@H]1C[C@@H](C(=O)O)N1Cc1ccccc1`, the Influx in assay [2] is 15 nM/mg.
Regarding `COC(=O)[C@@H]1C[C@H](C(=O)OC)N1`, in [2], the Influx is 19 nM/mg.
Still for that read-out and setting: then `NC(=O)[C@@H]1C[C@H](C(=O)O)N1`, with 20 nM/mg.
For `CC(C)(C)OC(=O)[C@H]1C[C@@H](C(=O)O)N1`, the results for the Influx in assay [1], in assay [2] and in assay [5] were 52 nM/mg, 15 nM/mg and 67 nM/mg, respectively. Moreover, the Stimulation in assay [4] is 144%; in assay [3], 136%.
Regarding `NC(=O)[C@@H]1C[C@H](C(N)=O)N1`, the Influx in assay [2] was found to be 15 nM/mg.
For the molecule `COC(=O)[C@@H]1C[C@@H](C(=O)OC(C)(C)C)N1`, the Influx in [2] came to 15 nM/mg; in assay [5], 52 nM/mg. Further, the Stimulation in [4] is reported as 105%.
For the molecule `CC(=O)N1[C@@H](C(=O)O)C[C@H]1C(=O)O`, the Influx in [2] turned out to be 16 nM/mg.
Still for that read-out and setting: as for `CCCCCCN1[C@@H](C(=O)O)C[C@H]1C(=O)O`, the figure is 16 nM/mg.
`O=C(O)[C@H]1C[C@@H](CO)N1`: the values for the Influx in assay [1] and in assay [2] were 58 nM/mg and 19 nM/mg, respectively.
Consider `COC(=O)[C@H]1C[C@@H](C(=O)O)N1`, for which the Influx in [2] came to 18 nM/mg.
`O=C(O)[C@@H]1C[C@H](C(=O)O)N1`: the Stimulation in [6] was 144%; in assay [7], 100%; in [8] it was 151%; in assay [9], 93%; in [13] it was 268%; in assay [17] it was 91%. In addition, the Stimulation in [4] is on record as 186%; in [3], 175%; in assay [21] it was 193%. Also, the Influx in assay [10] was 85 nM/mg; in assay [1] it was 68 nM/mg; in assay [11], 4.9 nM/mg; in assay [12], 23 nM/mg; in assay [2], 25 nM/mg and 21 nM/mg; in assay [16], 52 nM/mg. The Influx came to 136 nM/mg in assay [18], 15 nM/mg in assay [19], 92 nM/mg in assay [5] and 75 nM/mg in assay [20]. Besides, the Release in assay [14] was 1.04%; in [15], -0.08%.
In the case of `CC(C)(C)OC(=O)[C@@H]1C[C@@H](C(=O)O)N1`, the Influx was found to be 16 nM/mg in [2] and 51 nM/mg in assay [5]. In [4], this molecule had a Stimulation of 97%.
Consider `COC(=O)[C@H]1C[C@@H](C(=O)OC(C)(C)C)N1`, for which the Influx was 43 nM/mg in assay [1], 14 nM/mg in assay [2] and 54 nM/mg in assay [5]. Besides, the figures for the Stimulation in assay [4] and in assay [3] were 111% and 107%, respectively.
Turning to `O=C(O)[C@@H]1C[C@@H](C(=O)O)N1`, the Influx in [2] came out at 14 nM/mg; in [5] it was 52 nM/mg. This molecule gave a Stimulation in assay [4] of 106%.
Turning to `C=C(C)[C@H]1CN[C@H](C(=O)O)[C@H]1CC(=O)O` [KAINIC ACID], the Release in assay [14] is 2.65%; in [15] it was 2.63%.
For the molecule `CN[C@H](CC(=O)O)C(=O)O` [N-METHYL-D-ASPARTIC ACID (NMDA)], the Release was found to be 0.73% in [14] and 0.09% in assay [15].
